Results taken from ChEMBL document CHEMBL5247578, “Effective synthesis of benzimidazoles-imidazo[1,2-a]pyrazine conjugates: A comparative study of mono-and bis-benzimidazoles for antitumor activity” (Eur J Med Chem, 2019).

What was measured:
PC-3 [1] = assay: Antiproliferative activity against human PC-3 cells assessed as cell growth inhibition by measuring lethal concentration incubated for 48 hrs by sulforhodamine B assay; assay type: functional; details: read-out: LC50 (the source's name)
RPMI-8226 [2] = assay: Growth inhibition against human RPMI-8226 cells incubated for 48 hrs by sulforhodamine B assay; assay type: functional
DU-145 = assay: Growth inhibition against human DU-145 cells assessed as total growth inhibitory concentration incubated for 48 hrs by sulforhodamine B assay; assay type: functional
SK-MEL-2 = assay: Growth inhibition against human SK-MEL-2 cells incubated for 48 hrs by sulforhodamine B assay; assay type: functional
SR [3] = assay: Antiproliferative activity against human SR cells assessed as cell growth inhibition by measuring lethal concentration incubated for 48 hrs by sulforhodamine B assay; assay type: functional; details: read-out: LC50 (the source's name)
Procedure, shortened: (§1)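 NCI-60 five-dose screen (10^-4 to 10^-8 M, 10-fold dilutions; DMSO stocks). Cells in RPMI 1640 with 5% FBS and 2 mM L-glutamine, preincubated 24 h, then exposed 48 h at 37 °C, 5% CO2. Fixed with cold TCA, stained with 0.4% SRB, absorbance read at 515 nm. Time-zero plates used as reference. LC50 taken from [(Ti-Tz)/Tz]×100 […].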

IGROV-1 [4] = assay: Growth inhibition against human IGROV-1 cells assessed as total growth inhibitory concentration incubated for 48 hrs by sulforhodamine B assay; assay type: functional
SN12C [5] = assay: Antiproliferative activity against human SN12C cells assessed as cell growth at 0.000001 M incubated for 48 hrs by SRB assay relative to control; assay type: functional; details: read-out: Activity
RPMI-8226 [6] = assay: Antiproliferative activity against human RPMI-8226 cells assessed as cell growth inhibition by measuring lethal concentration incubated for 48 hrs by sulforhodamine B assay; assay type: functional; details: read-out: LC50 (the source's name)
NCI-H226 = assay: Growth inhibition against human NCI-H226 cells incubated for 48 hrs by sulforhodamine B assay; assay type: functional
BT-549 [7] = assay: Growth inhibition against human BT-549 cells assessed as total growth inhibitory concentration incubated for 48 hrs by sulforhodamine B assay; assay type: functional
A549 = assay: Growth inhibition against human A549 cells incubated for 48 hrs by sulforhodamine B assay; assay type: functional
T47D = assay: Antiproliferative activity against human T47D cells assessed as cell growth at 0.00001 M incubated for 48 hrs by SRB assay relative to control; assay type: functional; details: read-out: Activity
HT-29 = assay: Antiproliferative activity against human HT-29 cells assessed as cell growth at 0.00000001 M incubated for 48 hrs by SRB assay relative to control; assay type: functional; details: dose 10 nM, read-out: Activity
Procedure, shortened: (§2)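 NCI-60 five-dose screen (10^-4 to 10^-8 M). Cells grown in RPMI 1640 with 5% FBS and 2 mM L-glutamine, plated at 5,000-40,000 cells/well and preincubated 24 h. Drug given from DMSO stock, then 48 h at 37 °C, 5% CO2. For adherent lines, cells fixed with cold TCA, SRB-stained and read at 515 nm. Percent growth taken against time-zero and untreated control.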

SN12C [8] = assay: Growth inhibition against human SN12C cells incubated for 48 hrs by sulforhodamine B assay; assay type: functional
HCC 2998 = assay: Antiproliferative activity against human HCC 2998 cells assessed as cell growth at 0.0000001 M incubated for 48 hrs by SRB assay relative to control; assay type: functional; details: dose 100 nM, read-out: Activity; procedure, shortened: as §2
HEK293 = assay: Cytotoxicity against human HEK293 cells assessed as reduction in cell viability at 0.00000001 M incubated for 48 hrs by MTT colorimetric assay relative to control; assay type: toxicity, cell-based; details: hek293, 48 h, 0.01 µM, dose 10 nM
OVCAR-3 = assay: Antiproliferative activity against human OVCAR-3 cells assessed as cell growth at 0.00001 M incubated for 48 hrs by SRB assay relative to control; assay type: functional; details: read-out: Activity
PC-3 [9] = assay: Antiproliferative activity against human PC-3 cells assessed as cell growth at 0.00001 M incubated for 48 hrs by SRB assay relative to control; assay type: functional; details: read-out: Activity
Malme-3M = assay: Antiproliferative activity against human Malme-3M cells assessed as cell growth inhibition by measuring lethal concentration incubated for 48 hrs by sulforhodamine B assay; assay type: functional; details: read-out: LC50 (the source's name)
MDA-MB-468 = assay: Antiproliferative activity against human MDA-MB-468 cells assessed as cell growth at 0.00001 M incubated for 48 hrs by SRB assay relative to control; assay type: functional; details: read-out: Activity
HCT-15 = assay: Antiproliferative activity against human HCT-15 cells assessed as cell growth at 0.00001 M incubated for 48 hrs by SRB assay relative to control; assay type: functional; details: read-out: Activity; procedure, shortened: as §2
HCT-116 = assay: Antiproliferative activity against human HCT-116 cells assessed as cell growth at 0.000001 M incubated for 48 hrs by SRB assay relative to control; assay type: functional; details: read-out: Activity; procedure, shortened: as §2
SK-MEL-5 = assay: Antiproliferative activity against human SK-MEL-5 cells assessed as cell growth at 0.0001 M incubated for 48 hrs by SRB assay relative to control; assay type: functional; details: read-out: Activity
SF-268 = assay: Antiproliferative activity against human SF-268 cells assessed as cell growth inhibition by measuring lethal concentration incubated for 48 hrs by sulforhodamine B assay; assay type: functional; details: read-out: LC50 (the source's name)
MDA-MB-435 = assay: Antiproliferative activity against human MDA-MB-435 cells assessed as cell growth inhibition by measuring lethal concentration incubated for 48 hrs by sulforhodamine B assay; assay type: functional; details: read-out: LC50 (the source's name)
MOLT-4 = assay: Antiproliferative activity against human MOLT-4 cells assessed as cell growth at 0.0001 M incubated for 48 hrs by SRB assay relative to control; assay type: functional; details: read-out: Activity
NCI/ADR-RES = assay: Antiproliferative activity against human NCI/ADR-RES cells assessed as cell growth at 0.000001 M incubated for 48 hrs by SRB assay relative to control; assay type: functional; details: read-out: Activity
NCI-H460 = assay: Growth inhibition against human NCI-H460 cells incubated for 48 hrs by sulforhodamine B assay; assay type: functional
SR [10] = assay: Growth inhibition against human SR cells incubated for 48 hrs by sulforhodamine B assay; assay type: functional
SW-620 = assay: Antiproliferative activity against human SW620 cells assessed as cell growth inhibition by measuring lethal concentration incubated for 48 hrs by sulforhodamine B assay; assay type: functional; details: read-out: LC50 (the source's name); procedure, shortened: as §1
BT-549 [11] = assay: Antiproliferative activity against human BT-549 cells assessed as cell growth at 0.0000001 M incubated for 48 hrs by SRB assay relative to control; assay type: functional; details: dose 100 nM, read-out: Activity
Procedure, shortened: (§3)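 NCI-60 five-dose screen over 10^-4–10^-8 M (10-fold dilutions). Cells grown in RPMI 1640 with 5% FBS and 2 mM L-glutamine, seeded at 5,000–40,000 cells/well and preincubated 24 h. Drug from DMSO stock, 48 h at 37 °C, 5% CO2. Adherent cells TCA-fixed and stained with 0.4% SRB; A515 read. Percent growth = (Ti−Tz)/(C−Tz)×100, or (Ti−Tz)/Tz×100 when Ti<Tz.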

COLO 205 = assay: Antiproliferative activity against human COLO 205 cells assessed as cell growth at 0.0000001 M incubated for 48 hrs by SRB assay relative to control; assay type: functional; details: dose 100 nM, read-out: Activity; procedure, shortened: as §3
UACC-257 = assay: Antiproliferative activity against human UACC-257 cells assessed as cell growth at 0.00000001 M incubated for 48 hrs by SRB assay relative to control; assay type: functional; details: dose 10 nM, read-out: Activity
IGROV-1 [12] = assay: Antiproliferative activity against human IGROV-1 cells assessed as cell growth at 0.0001 M incubated for 48 hrs by SRB assay relative to control; assay type: functional; details: read-out: Activity

SMILES | CC50 (PC-3 [1]) | GI50 (RPMI-8226 [2]) | TGI (DU-145) | GI50 (SK-MEL-2) | CC50 (SR [3]) | TGI (IGROV-1 [4]) | growth at 1 µM (SN12C [5]) | CC50 (RPMI-8226 [6]) | GI50 (NCI-H226) | TGI (BT-549 [7]) | GI50 (A549) | growth at 10 µM (T47D) | growth at 0.01 µM (HT-29) | GI50 (SN12C [8]) | growth at 0.1 µM (HCC 2998) | Activity (HEK293) | growth at 10 µM (OVCAR-3) | growth at 10 µM (PC-3 [9]) | CC50 (Malme-3M) | growth at 10 µM (MDA-MB-468) | other results
COc1ccc(-c2cn3ccnc3c(-c3ccc4ncn(C5CCCCC5)c4c3)n2)cc1 | > 100 µM | 2960 nM | > 100000 nM | 944 nM | > 100 µM | > 100 µM | 66% | > 100 µM | 2970 nM | 3.91 µM | 1830 nM | -24% | 94% | 2110 nM | 94% | 13.96% | 10% | 5% | > 100 µM | 21% | growth at 10 µM (HCT-15): 9%; growth at 1 µM (HCT-116): 23%; growth at 100 µM (SK-MEL-5): -31%; CC50 (SF-268): > 100 µM; CC50 (MDA-MB-435): > 100 µM; growth at 100 µM (MOLT-4): 22%; growth at 1 µM (NCI/ADR-RES): 38%; GI50 (NCI-H460): 622 nM; GI50 (SR [10]): 890 nM; CC50 (SW-620): > 100 µM; growth at 0.1 µM (BT-549 [11]): 88%; growth at 0.1 µM (COLO 205): 102%; growth at 0.01 µM (UACC-257): 100%; growth at 100 µM (IGROV-1 [12]): 24%
c1ccc(Cn2cnc3ccc(-c4nc(-c5ccc6c(c5)ncn6C5CCCCC5)cn5ccnc45)cc32)cc1 | > 100 µM | 1150 nM | 2100 nM | 2020 nM | > 100 µM | > 100 µM | 95% | > 100 µM | 2930 nM | 2.68 µM | 2330 nM | -2% | 99% | 2270 nM | 98% | 12.08% | -29% | -10% | > 100 µM | -49% | growth at 10 µM (HCT-15): -13%; growth at 1 µM (HCT-116): 54%; growth at 100 µM (SK-MEL-5): -46%; CC50 (SF-268): > 100 µM; CC50 (MDA-MB-435): > 100 µM; growth at 100 µM (MOLT-4): 4%; growth at 1 µM (NCI/ADR-RES): 84%; GI50 (NCI-H460): 2300 nM; GI50 (SR [10]): 1680 nM; CC50 (SW-620): > 100 µM; growth at 0.1 µM (BT-549 [11]): 92%; growth at 0.1 µM (COLO 205): 99%; growth at 0.01 µM (UACC-257): 101%; growth at 100 µM (IGROV-1 [12]): 18%
